Assay results as given in ChEMBL document CHEMBL1142564, “Lanostane triterpenoids and triterpene glycosides from the fruit body of Fomitopsis pinicola and their inhibitory activity against COX-1 and COX-2” (J Nat Prod, 2005).

Legend:
[1] = molecular target: T1, Prostaglandin G/H synthase 1 (Ovis aries, UniProt P05979); assay: Inhibition of COX1 from ram seminal vesicles by liquid scintillation counter
T1 sequence (P05979 whole entry): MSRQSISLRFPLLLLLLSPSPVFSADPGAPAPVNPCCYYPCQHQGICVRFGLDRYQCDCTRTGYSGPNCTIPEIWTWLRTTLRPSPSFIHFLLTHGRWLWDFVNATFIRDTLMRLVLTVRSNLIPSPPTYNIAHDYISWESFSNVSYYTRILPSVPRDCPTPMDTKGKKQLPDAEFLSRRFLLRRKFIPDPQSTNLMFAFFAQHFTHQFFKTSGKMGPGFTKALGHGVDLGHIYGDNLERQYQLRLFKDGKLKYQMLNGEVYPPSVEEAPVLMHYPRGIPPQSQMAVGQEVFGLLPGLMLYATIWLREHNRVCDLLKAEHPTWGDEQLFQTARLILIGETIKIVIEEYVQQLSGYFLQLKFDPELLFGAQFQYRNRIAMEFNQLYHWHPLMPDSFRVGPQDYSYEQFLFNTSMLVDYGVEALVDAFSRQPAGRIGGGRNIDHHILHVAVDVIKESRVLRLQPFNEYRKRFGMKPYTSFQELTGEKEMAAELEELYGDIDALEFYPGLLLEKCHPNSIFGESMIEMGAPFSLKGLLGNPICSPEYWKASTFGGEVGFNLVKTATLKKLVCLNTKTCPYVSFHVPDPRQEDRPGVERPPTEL
Outline: (§1)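 Enzymes used were ram seminal vesicle COX-1 and sheep placenta COX-2 (70% pure), 2 units each, in 0.1 M Tris-HCl pH 7.5 with 1 mM hematin and 2 mM phenol. Sample was preincubated 2 min at 37 °C, then 51.4 µM [1-14C]arachidonic acid was added for 2 min at 37 °C. Extraction used hexane-EtOAc (2:1); PGE2 was measured by radioimmunoassay with scintillation counting. IC50 came from duplicate four-point titration.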

[2] = molecular target: Prostaglandin G/H synthase 2 (Ovis aries, UniProt P79208); assay: Inhibition of sheep placental COX2 by liquid scintillation counter; outline: as §1
[3] = molecular target: T2, Prostaglandin G/H synthase 1 (Ovis aries) (UniProt P05979); assay: Inhibition of COX1 from ram seminal vesicles at 10 ug/ml by liquid scintillation counter
T2 sequence (whole entry): T1 sequence (P05979 whole entry)

[4] = Inhibition of sheep placental COX2 by liquid scintillation counter
[5] = test system: Prostaglandin G/H synthase 2 (Ovis aries); assay: Inhibition of sheep placental COX2 at 10 ug/ml by liquid scintillation counter

Chain of Prostaglandin G/H synthase 2 (P79208 whole entry, looked up): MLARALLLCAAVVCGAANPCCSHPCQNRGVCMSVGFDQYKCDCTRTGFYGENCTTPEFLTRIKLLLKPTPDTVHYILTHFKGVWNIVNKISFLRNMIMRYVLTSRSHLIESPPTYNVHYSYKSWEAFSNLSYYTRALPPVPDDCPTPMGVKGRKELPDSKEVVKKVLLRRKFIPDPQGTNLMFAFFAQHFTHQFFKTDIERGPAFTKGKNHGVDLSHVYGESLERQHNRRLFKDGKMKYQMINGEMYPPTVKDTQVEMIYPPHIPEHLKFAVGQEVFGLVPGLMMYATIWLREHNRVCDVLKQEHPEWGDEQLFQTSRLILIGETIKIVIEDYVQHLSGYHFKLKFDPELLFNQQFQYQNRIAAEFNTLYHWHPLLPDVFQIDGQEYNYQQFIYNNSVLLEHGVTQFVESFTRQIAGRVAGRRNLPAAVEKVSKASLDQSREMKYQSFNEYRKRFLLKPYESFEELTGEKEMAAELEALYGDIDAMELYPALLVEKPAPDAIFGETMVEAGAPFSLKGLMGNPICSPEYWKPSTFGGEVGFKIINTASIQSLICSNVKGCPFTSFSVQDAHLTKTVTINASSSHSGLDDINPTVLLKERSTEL

IC50 [1]	IC50 [2]	inhibition [3]	INH [4]	inhibition [5]	SMILES
1910 µM	5110 µM				CC(C)=CCC[C@@H](C(=O)O[C@@H]1OC[C@@H](O)[C@H](O)[C@H]1O)[C@H]1CC[C@@]2(C)C3=C(CC[C@]12C)[C@@]1(C)CCC(=O)C(C)(C)[C@@H]1CC3 [FOMITOSIDE C]
	1.13 µM	27.5%			CC(=O)O[C@@H]1CC[C@]2(C)C3=C(CC[C@H]2C1(C)C)[C@]1(C)CC[C@H]([C@@H](CCC=C(C)C)C(=O)O[C@@H]2OC[C@@H](O)[C@H](O)[C@H]2O)[C@@]1(C)CC3 [FOMITOSIDE F]
3330 µM	2390 µM				C=C(CC[C@@H](C(=O)O[C@@H]1OC[C@@H](O)[C@H](O)[C@H]1O)[C@H]1CC[C@@]2(C)C3=C(CC[C@]12C)[C@@]1(C)CCC(=O)C(C)(C)[C@@H]1CC3)C(C)C [FOMITOSIDE D]
	1.15 µM	18.1%			CC(C)(O)[C@@H](O)CC[C@@H](C(=O)O)[C@H]1CC[C@@]2(C)C3=C(CC[C@]12C)[C@@]1(C)CCC(=O)C(C)(C)[C@@H]1CC3 [FOMITOPINIC ACID A]
	0.15 µM	57.2%			CC(=O)O[C@@H]1CC[C@]2(C)C3=C(CC[C@H]2C1(C)C)[C@]1(C)CC[C@H]([C@@H](C/C=C/C(C)(C)O)C(=O)O[C@@H]2OC[C@@H](O)[C@H](O)[C@H]2O)[C@@]1(C)CC3 [FOMITOSIDE E]
		21.7%	1.85 ×10⁻⁵ M		C=C(CC[C@@H](C(=O)O[C@@H]1OC[C@@H](O)[C@H](O)[C@H]1O)[C@H]1CC[C@@]2(C)C3=C(CC[C@]12C)[C@@]1(C)CC[C@@H](OC(C)=O)C(C)(C)[C@@H]1CC3)C(C)C
73.9 µM				70.1%	COC(=O)CC(C)(O)CC(=O)O[C@@H]1CC[C@]2(C)C3=C(CC[C@H]2C1(C)C)[C@]1(C)CC[C@H]([C@@H](CCC=C(C)C)C(=O)O[C@@H]2OC[C@@H](O)[C@H](O)[C@H]2O)[C@@]1(C)CC3 (some centres undefined) [FOMITOSIDE H]
